Bioassay records from PubChem BioAssay.
EBNA-1 inhibitor – blocks EBNA-1 binding to DNA; EBNA-1 DNA binding, fluorescence polarization; inhibition, % at 14.8 µM; 300,000 tested, 0.34% active; in the data active = inhibition above about 28%
FGF22 binding – binders of recombinant human FGF22 by thermal shift; Q9HCT0; SYPRO orange fluorescence; percent of sucrose octasulfate shift, DMSO zero; activity (Tm shift, normalised), % at 9.99 µM; 340,000 tested, 1.5% active; AID 651658;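 active = mean Tm shift, scaled 0 neutral to 100 positive control, at about 1.3% or above, every replicate too, limit read from the data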
Target sequence (Q9HCT0 whole entry, looked up): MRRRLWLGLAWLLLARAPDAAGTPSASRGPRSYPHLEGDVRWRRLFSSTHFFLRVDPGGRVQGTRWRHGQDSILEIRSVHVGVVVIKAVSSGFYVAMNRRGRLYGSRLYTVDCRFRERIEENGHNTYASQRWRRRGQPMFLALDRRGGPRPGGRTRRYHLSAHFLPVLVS
DNA FID counter – fluorescent intercalator displacement, NS3 helicase counter-screen | DNA fluorescent intercalator displacement, fluorescence | inhibition, % at 7.9 µM | 290,000 tested, 0.17% active | AID 1845; in the data active = inhibition above about 37%;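 also: 0% = vehicle and 100% = reference compound; higher means more ethidium bromide displaced from hairpin DNA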
NS3 helicase inh – blocks Hepatitis C virus NS3 helicase unwinding | AID 1800 | 290,000 tested, 0.56% active | NS3 helicase DNA unwinding, Cy5 molecular beacon fluorescence | inhibition, % at 10.9 µM;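 active = inhibition above the mean of all tested compounds plus 3 SD, set per campaign, cut at about 35% in these data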;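 also: 0% = DMSO wells and 100% = thioflavine S control wells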
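Measured by: Cy5 fluorescence, 0 and 60 min reads / Assay system: NS3 helicase fragment of HCV / Control set: low DMSO, high thioflavine S at 110 µM / Times: 1 h reaction at 25 °C, ATP-initiated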
ZTA DNA inh – counter-screen for EBNA-1 inhibitors: inhibitors of Epstein-Barr virus ZTA; P03206; ZTA-DNA binding, fluorescence polarization; inhibition, % at 11 µM; 320,000 tested, 0.15% active; AID 2234; in the data active = inhibition above about 33%
Target sequence (P03206 whole entry, looked up): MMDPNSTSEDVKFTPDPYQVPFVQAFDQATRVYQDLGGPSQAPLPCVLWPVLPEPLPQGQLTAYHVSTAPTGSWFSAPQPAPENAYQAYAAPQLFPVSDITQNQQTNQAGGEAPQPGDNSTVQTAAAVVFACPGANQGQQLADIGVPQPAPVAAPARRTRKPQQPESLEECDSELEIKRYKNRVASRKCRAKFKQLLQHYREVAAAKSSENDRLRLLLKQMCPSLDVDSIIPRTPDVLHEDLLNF
NR3A LBD binder – NR3A (human) ligand-binding domain modulation; NR3A LBD differential scanning fluorimetry, Tm shift; 0% = protein alone, 100% = glycine-bound protein; Tm shift relative to glycine control, % at 25 µM; 340,000 tested, 2.5% active; AID 1259313;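 active = melting temperature shift of at least 10% of the positive control shift, at one fixed dose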
Starred values were filed as active, the others as inactive; nt = not tested or not shown. A selection: hits, their analogues and other compounds. The true share with any hit is near 3.6%.

SMILES	EBNA-1 inhibitor	FGF22 binding	DNA FID counter	NS3 helicase inh	ZTA DNA inh	NR3A LBD binder
Cc1cnc(CN2CCc3c([nH]c4ccccc34)C2CC(C)C)[nH]1 (stereo not given)	-3	43*	3	-8	-3	-2
Cc1cc(C)c(NC(=O)c2ccccc2C(=O)c2ccccc2)c(C)c1	3	43*	-23	1	8	1
O=C(C1CCCCC1)N1CC2(C1)[C@@H](c1ccccc1)[C@@H](CO)N2Cc1ccccc1F	nt	0	nt	nt	nt	nt
CN1CCCCN2[C@H](C1)[C@H](c1ccc(-c3cccnc3)cc1)[C@@H]2CO	nt	0	nt	nt	nt	nt
Cc1cc(N2CCN(C)CC2)nc2ccc(NC(=S)NCCCN3CCc4ccccc4C3)cc12	5	0	41*	-32	-4	0
CN1C(=O)c2cc(NC(=O)C3CCOCC3)ccc2OC[C@H]2O[C@H](CC(=O)NCC3CCCCC3)CC[C@H]21	nt	0	nt	nt	nt	nt
CC(/C=C1\SC(=S)N(CC(=O)O)C1=O)=C\c1ccccc1	3	0	-8	18	-4	0
O=C(Nc1cccc(F)c1)N1C[C@H]2[C@@H](c3ccccc31)[C@@H](CO)N2C(=O)Cc1ccccc1	nt	0	nt	nt	nt	nt
Fc1cc2[nH]c(=S)[nH]c2cc1Cl	4	0	-2	26	5	32*
S=C(Nc1ccc(Oc2ccccc2)cc1)NC1CCCCCC1	13	nt	-11	-9	6	11*
CC1=C(C(=O)OC(C)C)C(c2cn(-c3ccccc3)nc2-c2cccs2)NC(=O)N1 (stereo not given)	-4	44*	-5	-2	-9	-4
C[C@@H]1CCCCO[C@H](CN(C)C(=O)Nc2ccc(C(F)(F)F)cc2)[C@@H](C)CN([C@@H](C)CO)C(=O)c2cc(NC(=O)Nc3ccccc3)ccc2O1	nt	0	nt	nt	nt	nt
C[C@H](CO)N1C[C@H](C)[C@H](CN(C)C(=O)Nc2cccc3ccccc23)Oc2ccc(NC(=O)Cc3ccccc3)cc2CC1=O	nt	-1	nt	nt	nt	nt
COc1ccc(C(=O)O/N=C(\N)c2cccc(C)c2)cc1OC	4	-1	-18	1	6	18*
COCC#Cc1cnc2c(c1)C(=O)N([C@@H](C)CO)C[C@@H](C)[C@@H](CN(C)S(=O)(=O)c1cn(C)cn1)O2	nt	-1	nt	nt	nt	nt
O=C(O)c1ccccc1C(=O)NNc1ccc(F)cc1	-5	nt	0	-3	-6	2
CCOC(=O)CSc1ccc(C(=O)N2CCN(C)CC2)cc1[N+](=O)[O-]	6	43*	4	5	15	0
O=C(NCC[C@@H]1CC[C@H](NS(=O)(=O)Cc2ccccc2)[C@H](CO)O1)C1CC1	nt	0	nt	nt	nt	nt
COc1ccc(/C=C/CN2CCN(CC(C)C)C(CCO)C2)cc1 (stereo not given)	6	44*	-2	-17	0	7
C[C@@H]1CN([C@H](C)CO)C(=O)c2cccc(NS(=O)(=O)c3ccccc3)c2O[C@H]1CN(C)S(=O)(=O)c1ccc(Cl)cc1	nt	0	nt	nt	nt	nt
CC1CCCC(C)N1/N=C/c1ccc(Cl)cc1 (stereo not given)	10	nt	6	0	2	1
O=C(O)CCCNc1cc(N2CCC3(CC2)OCCO3)c2noc3c2c1C(=O)c1ccccc1-3	93*	nt	-27	37*	143*	nt
COc1cc([N+](=O)[O-])c(OC)cc1SCc1n[nH]c(=S)n1-c1ccc(F)cc1	-2	0	-9	-13	-25	1
O=C(CSc1nnnn1C1CCCC1)Nc1ccc(F)cc1	4	nt	-3	1	-4	1
O=C(N[C@@H]1CC[C@H](CCNS(=O)(=O)c2cccc(Cl)c2)O[C@@H]1CO)c1ccc(F)cc1	nt	0	nt	nt	nt	nt
SMILES	EBNA-1 inhibitor	FGF22 binding	DNA FID counter	NS3 helicase inh	ZTA DNA inh	NR3A LBD binder
O=C(Nc1ccc(Cl)cc1)Nc1nnc(CSc2ccc(Cl)cc2)s1	11	0	-5	-4	-4	27*
CCN(CC)Cc1c(C(=O)N/N=C/c2ccc(OCc3ccccc3C)cc2)nnn1-c1nonc1N	-12	0	14	-35	-9	33*
COc1ccc(S(=O)(=O)Nc2ccc3c(c2)C(=O)N([C@H](C)CO)C[C@@H](C)[C@H](CN(C)C(=O)C2CCCCC2)OCCCC[C@@H](C)O3)cc1	nt	1.5*	nt	nt	nt	nt
Cc1cc(C)n(-c2ccc(F)cc2)c(=O)c1C(=O)O	-8	nt	0	3	-5	0
Nc1ccc(O)c(-c2nc3ccccc3s2)c1	-4	nt	-3	16	-3	-3
O=C(Nc1cccnc1)c1ccc(-c2ccccc2)cc1	2	0	-2	1	-21	-9
CCOc1ccc(/C=N/Nc2nc(N3CCCC3)nc(N3CCCC3)n2)cc1OC	8	0	-31	-10	-11	-1
O=C(Cn1cnc2c(NCc3ccccc3)ncnc21)NCCCc1ccccc1	nt	0	nt	nt	nt	17*
Cc1ccc(Nc2nc(N3CCOCC3)nc(N3CCOCC3)n2)cc1	3	nt	-5	2	5	5
CCc1ccc2c(CN3CCOCC3)cc(=O)oc2c1	-14	0	-12	-4	-2	-5
COc1ccc(S(=O)(=O)Nc2ccc(S(=O)(=O)Nc3ccc(F)cc3)cc2)cc1C	5	nt	-2	-11	9	16*
CCOc1cc(CNc2nn[nH]n2)ccc1OCC(=O)NC(C)(C)C	1	44*	-10	3	15	-106
CCCCNS(=O)(=O)c1ccc2nc(SCC(=O)Nc3sccc3C#N)[nH]c2c1	-11	nt	-6	-18	-12	14*
CCOc1ccc(-n2c(SCC(=O)Nc3ccc(Br)cc3)nc3n[nH]c(C)c3c2=N)cc1	1	0	-4	0	-7	19*
CCNC(=O)C[C@@H]1CC[C@H]2[C@@H](COC[C@H](O)CN2C(=O)c2cc(Cl)cc(Cl)c2)O1	nt	0	nt	nt	nt	nt
COc1ccccc1C(=O)NC(=O)CSc1cccc[n+]1[O-]	-4	44*	4	-2	12	1
CCOc1cccc(C=NNc2ccc(S(=O)(=O)Nc3ccccc3C(=O)O)cc2[N+](=O)[O-])c1O	nt	0	nt	nt	nt	17*
CN(Cc1c(C(=O)N/N=C/c2c(F)cccc2Cl)nnn1-c1nonc1N)c1ccccc1	-9	0	-31	-13	-8	14*
C/C=C/c1ccc([C@H]2[C@H]3CN(S(=O)(=O)c4cccs4)CCCCN3[C@H]2CO)cc1	nt	-1	nt	nt	nt	nt
CO[C@H](CN(C)C(=O)c1ccccc1F)[C@H](C)CN([C@H](C)CO)S(=O)(=O)c1ccc(C)cc1	nt	0	nt	nt	nt	nt
CN1CCN(C(=O)c2cnn(-c3ccccc3)c2NC(=O)c2ccccc2)CC1	-1	43*	8	0	-3	1
Cc1cc(C)c(/C=N/NC(=O)c2nnn(-c3nonc3N)c2COc2ccc(F)cc2)c(C)c1	3	nt	0	0	5	26*
CCCCNC(=S)N(C)/N=C/c1c(C)[nH]c2ccccc12	1	nt	-19	-15	-6	12*
COc1ccc2nc3sc(C(=O)NCCCN4CCc5ccccc5C4)cc3cc2c1	-8	0	9	-30	-20	23*
